# CHRM5 PAM: human M5 muscarinic receptor positive allosteric modulators, primary screen, CHO-K1 cells, Fluo-8 calcium fluorescence. Muscarinic acetylcholine receptor M5 (Homo sapiens), P08912. CHO-K1 hM5, ACh EC20 PAM; 0% = ACh EC20, 100% = ACh EC100. activation, % at 3 µM. 360,000 compounds, 0.3% hits. AID 624038, 2012;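 active = activation above the run cutoff, the mean activation of all test compounds plus 3 SD, cut at about 18% in these data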
# Target sequence (P08912 whole entry, looked up): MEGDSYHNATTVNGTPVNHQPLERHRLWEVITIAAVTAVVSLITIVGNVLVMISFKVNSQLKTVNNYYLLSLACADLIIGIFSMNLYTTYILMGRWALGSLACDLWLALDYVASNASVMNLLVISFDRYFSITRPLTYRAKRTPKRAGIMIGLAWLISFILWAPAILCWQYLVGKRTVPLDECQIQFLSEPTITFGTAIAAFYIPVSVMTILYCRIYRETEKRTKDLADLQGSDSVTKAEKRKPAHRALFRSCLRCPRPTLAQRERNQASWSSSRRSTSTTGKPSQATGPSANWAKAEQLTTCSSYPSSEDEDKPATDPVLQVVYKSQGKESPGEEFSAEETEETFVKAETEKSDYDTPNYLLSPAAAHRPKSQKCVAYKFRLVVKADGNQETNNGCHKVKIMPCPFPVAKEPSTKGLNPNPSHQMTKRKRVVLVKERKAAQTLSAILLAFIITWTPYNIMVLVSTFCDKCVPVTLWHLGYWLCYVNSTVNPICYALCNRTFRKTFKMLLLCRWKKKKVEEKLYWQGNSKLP
#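 Assay system – human M5 receptor in CHO-K1 cells · Read-out – % activation, ACh-normalized · Technique – Fluo-8 calcium fluorescence · Dosing – single-point, 3 µM nominal · Incubation – Fluo-8 loading 80 min at 37 °C plus 30 min room temperature · Repeats – singlicate, one well per test compound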
# M4 PAM: human M4 muscarinic receptor positive allosteric modulators, primary screen, CHO-K1 cells, Fluo-8 calcium fluorescence; Muscarinic acetylcholine receptor M4 (Homo sapiens), P08173; 360,000 compounds, 0.4% hits; activation, % at 3 µM; CHO-K1 hM4/Gqi5, ACh EC20; 0% = ACh EC20, 100% = maximal ACh;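 active = activation above its plate's cutoff, the mean activation of sample wells plus 3 SD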
# CHRM5 agonist: human M5 muscarinic receptor agonists, primary screen, CHO-K1 cells, Fluo-8 calcium fluorescence; CHO-K1 hM5 cells; 0% DMSO wells, 100% maximal acetylcholine response; Muscarinic acetylcholine receptor M5 (Homo sapiens), P08912; 360,000 compounds, 0.19% hits; activation, % at 3 µM;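 active = activation above the run's mean over test compounds plus 3 SD, cut at about 23% in these data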;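 also: signal is peak over basal fluorescence ratio across the kinetic read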
# CHRM4 antagonist: human M4 muscarinic receptor antagonists, primary screen, CHO cells, Fluo-8 calcium fluorescence. Muscarinic acetylcholine receptor M4 (Homo sapiens), P08173. CHO-hM4 cells, ACh EC80. inhibition, % at 3 µM. 360,000 compounds, 0.73% hits. AID 624125, 2012;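 active = inhibition above its plate's cutoff, the mean inhibition of sample wells plus 3 SD, cut at about 27% in these data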;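 also: 0% = acetylcholine EC80 with DMSO and 100% = DMSO without agonist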
# M4 ag: human M4 muscarinic receptor agonists, primary screen, CHO-K1 cells, Fluo-8 calcium fluorescence; Muscarinic acetylcholine receptor M4 (Homo sapiens), P08173; CHO-K1 hM4/Gqi5; vehicle 0%, full acetylcholine response 100%; activation, % at 3 µM; 360,000 compounds, 0.14% hits;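 active = activation above the run mean over all test wells plus 3 SD, cut at about 32% in these data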;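 also: peak over basal fluorescence ratio per well then scaled between controls; 0% = DMSO wells and 100% = acetylcholine at EC100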
# M5 antag: human M5 muscarinic receptor antagonists, primary screen, CHO cells, Fluo-8 calcium fluorescence; Muscarinic acetylcholine receptor M5 (Homo sapiens), P08912; CHO-hM5 cells, ACh EC80; inhibition, % at 3 µM; 360,000 compounds, 0.59% hits; AID 624040, 2012;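 active = inhibition above a per-plate cutoff, the mean of that plate's test compounds plus 3 SD, cut at about 27% in these data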;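 also: 0% = acetylcholine EC80 with DMSO and 100% = DMSO without agonist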
# Active calls of the source: *; ! = not active in a repeat. The list is not random: actives were taken first. Their share in the collection is about 1.9%.
SMILES,CHRM5 PAM,M4 PAM,CHRM5 agonist,CHRM4 antagonist,M4 ag,M5 antag
COc1ccc(C[C@@H]2CN3C(=NC[C@@H]3Cc3ccc(O)cc3)N2C[C@H](C)NC(=O)CCC2CCCCC2)cc1,-13,-13,-12,28*,-1,5
CCn1c(=O)c2cc(C(=O)NCCN(C)C)sc2c2ccccc21,19*,-4,-4,-4,1,-11
O=C(c1ccccc1)N1CN2CN(C(=O)c3ccccc3)CC([N+](=O)[O-])(C2)C1,0,-3,0,3,0,0
CN(C)CCOC1c2ccccc2CSc2ccccc21 (centres undefined),-28,-16,-19,98*,1,99*
COC(=O)[C@]12CCCCC=C1N(Cc1ccc3c(c1)OCO3)C(=O)[C@H](CC(=O)N1CCN(C(=O)c3ccco3)CC1)C2,-5,-9,7,-15,20,3
Cc1cc(C)c(C)c(S(=O)(=O)N2CCC(C(=O)OCC(=O)NC3CCS(=O)(=O)C3)CC2)c1C (centres undefined),-3,6,4,-5,6,3
Cn1c(CCN2CCN(c3ccccn3)CC2)nc2cc(NS(=O)(=O)c3ccc(Cl)cc3)ccc21,-16,-14,-7,21,20,27*
CC(NC(=O)Cc1cccs1)C(c1cccs1)N1CCOCC1 (centres undefined),12,36*,-2,-2,1,-4
CCC(=O)NC(C)C(c1cccs1)N1CCOCC1 (centres undefined),1,8,2,-8,0,-2
COc1cc(OC)c(NS(=O)(=O)c2cc(Br)cnc2N)cc1Cl,-3,-2,-4,2,8,3
CCCCN1CC(N2CCN(CCN(C)C)CC2)CS1(=O)=O (centres undefined),-6,1,0,-18,1,3
O=C(Cc1cc(=O)[nH][nH]1)N/N=C/C(Cl)=C/c1ccccc1,-1,35*!,-1,-3,0,0
COC(=O)[C@]1(CC(C)C)N[C@H](c2ccc(-c3cccc(Cl)c3)cc2)[C@@H]2C(=O)N(C)C(=O)[C@@H]21,1,2,0,5,1,3
CC(C)Sc1cc(N2CCOCC2)nc(-c2ccccc2)n1,5,32*,3,-12,-1,-5
Oc1nc(-c2ccc(Cl)cc2)n2ccncc12,-1,0,-4,-5,1,11
O=C(Nc1ccnn1C1CCN(Cc2ccc(C#CCCO)cc2)CC1)c1cccc(F)c1,-5,4,-5,9,3,5
COc1cc(NC(=O)c2ccc(F)cc2)c(OC)cc1Cl,10,-2,-14,-5,-1,-4
Cc1cc(OCCN2CCC(Cc3ccccc3)CC2)ccc1[N+](=O)[O-],-24,-16,-23,0,18,-6
CCOC(=O)c1sc(NC(=O)Nc2ccc(Cl)cc2)cc1C,-27,-16,7,33*,17,38*
CCCNC(=O)c1cc(C2CCCCN2C(=O)c2cc(OC)c(C)c(OC)c2)on1 (centres undefined),-4,-6,2,-3,10,8
O=C(COC(=O)c1ccccc1SCC(=O)N1CCCC1)Nc1ccccc1C(F)(F)F,-4,0,0,-14,10,3
COc1ccc(-c2sc3ccccc3c2/C=C/c2ccncc2)cc1,-18,3,-4,9,0,16
Nc1nc(N)c(N=O)c(Nc2cccc(Cl)c2)n1,-1,5,45*,-9,7,-7
COc1cccc(NC(=O)CCSc2ccc(C)cc2)c1,2,1,-1,-1,0,5
OC[C@H]1O[C@@H](c2nc(-c3ccc4[nH]ccc4c3)no2)[C@H](O)[C@@H](O)[C@H]1O,3,16*,-1,-4,1,-2
SMILES,CHRM5 PAM,M4 PAM,CHRM5 agonist,CHRM4 antagonist,M4 ag,M5 antag
C/C(=N\NC(=O)Nc1ccccc1)c1ccc2ccccc2c1,-7,8,-4,-10,1,34*
COc1ccc(NC(=O)C(C)N2C(=O)c3ccccc3C2=O)c(OC)c1 (centres undefined),18*,-3,3,-3,0,-18
COc1ccc(-c2nc3ccccn3c2Cl)cc1,7,7,-5,-23,1,-5
COc1ccc(-n2c3c(cc(C(=O)N4CCCCC4)c2=O)C(=O)CC(C)(C)C3)cc1,12,-8,-3,27*,1,2
CCOC(=O)c1ccc(NC(=S)N2CCSC2c2ccc(Br)cc2)cc1 (centres undefined),2,-8,14,28*,46*,13
Cc1ccc(C)c(S(=O)(=O)N2CCC(c3nc4c(nnn4Cc4ccc5c(c4)OCCO5)c(=O)[nH]3)CC2)c1,-7,-14,-5,42*,2,12
O=C(c1ccncc1)c1ccc(Br)cc1,0,35*,2,9,0,-7
O=[N+]([O-])c1ccc(NC(=S)NCCc2ccccc2)cc1,-14,-19,-1,11,11,27*
CCc1cc(-c2n[nH]c(=S)n2-c2ccccc2C)cs1,7,31*,-5,-16,-3,-1
CCCN(C)C1CN(Cc2cn(Cc3ccc(C)cc3)nn2)S(=O)(=O)C1 (centres undefined),1,12,0,-4,1,2
CC(C)OP(=O)(OC(C)C)C(Nc1cccc(C(=O)O)c1)c1ccccc1 (centres undefined),-1,1,5,-4,0,9
CCOC(=O)N1CCN(C(=O)c2ccc(NC(=O)c3ccc(C)cc3)cc2)CC1,5,31*,-1,-11,0,-23
Cc1c(N2C(=O)CSC2c2ccccc2)c(=O)n(-c2ccccc2)n1C (centres undefined),2,2,-1,0,0,6
Cc1ccc(C(=O)OCC(=O)NC2CCCC(C)C2C)s1 (centres undefined),3,0,-1,-2,-1,-6
O=C1N=C(N2CCCC2C(=O)O)S/C1=C\c1ccco1 (centres undefined),-5,-6,8,-3,10,-1

# High-throughput results as filed in PubChem BioAssay.
